ChEMBL document CHEMBL4251662, “Alkyl indole-based cannabinoid type 2 receptor tools: Exploration of linker and fluorophore attachment” (Eur J Med Chem, 2018)
Activity calls are given as the source filed them. No cut-off for these calls is given here.

What was measured:
Cannabinoid receptor 2 [1] = target: T1, Cannabinoid receptor 2 (Homo sapiens, UniProt P34972); experiment: Agonist activity at N-terminal HA-tagged human CB2 receptor expressed in HEK293 cells transfected with YFP-Epac-RLuc assessed as decrease in forskolin-stimulated cAMP level at 10 uM by BRET assay; assay type: functional, cell-based
In short: (§1)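 Single-concentration screen at 10 µM in CB receptor-expressing HEK293 cells, run with and without CP55,940 as reference agonist. Forskolin-stimulated cAMP read by BRET biosensor. A fall in cAMP is scored as agonism and a rise as inverse agonism.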

HEK293 [2] = experiment: Effect on forskolin-stimulated cAMP level in HEK293 cells at 1 uM by BRET assay relative to control; assay type: ADME, cell-based; settings: human, hek293, 1 µM
In short: (§2)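 Wild-type HEK293 cells lacking transfected receptor, tested at 10 µM and 1 µM. Forskolin-stimulated cAMP measured by BRET as a check that responses are receptor-mediated.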

Cannabinoid receptor 2 [3] = target: T1, Cannabinoid receptor 2; experiment: Agonist activity at N-terminal HA-tagged human CB2 receptor expressed in HEK293 cells transfected with YFP-Epac-RLuc assessed as decrease in forskolin-stimulated cAMP level by BRET assay; assay type: functional, cell-based
In short: (§3)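 BRET cAMP biosensor read-out in HEK293 cells expressing HA-tagged human CB1 or CB2, with forskolin stimulation (5 µM). Concentration-response curves; area-under-curve values normalised to forskolin alone = 100% and basal = 0%. EC50 taken for agonists and IC50 for inverse agonists. Mean of at least three independent experiments, each point in duplicate.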

Cannabinoid receptor 1 [4] = target: T2, Cannabinoid receptor 1 (Homo sapiens, UniProt P21554); experiment: Agonist activity at N-terminal HA-tagged human CB1 receptor expressed in HEK293 cells transfected with YFP-Epac-RLuc assessed as decrease in forskolin-stimulated cAMP level at 10 uM by BRET assay; assay type: functional, cell-based; in short: as §1
Cannabinoid receptor 2 [5] = target: T1, Cannabinoid receptor 2; experiment: Displacement of [3H]CP55,940 from N-terminal HA-tagged human CB2 receptor expressed in HEK293 cell membranes at 10 uM after 1 hr by microbeta scintillation counting method relative to control
In short: (§4)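 Single-point competition screen against [3H]CP55,940 in HEK293 cells over-expressing 3HA-tagged hCB2 or hCB1. Compounds giving more than 50% displacement went on to full concentration-response curves.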

[6] = target: T3, Potassium voltage-gated channel subfamily KQT member 3 (Homo sapiens) (UniProt O43525); experiment: Agonist activity at KCNQ3 (unknown origin)
T3 sequence (whole entry): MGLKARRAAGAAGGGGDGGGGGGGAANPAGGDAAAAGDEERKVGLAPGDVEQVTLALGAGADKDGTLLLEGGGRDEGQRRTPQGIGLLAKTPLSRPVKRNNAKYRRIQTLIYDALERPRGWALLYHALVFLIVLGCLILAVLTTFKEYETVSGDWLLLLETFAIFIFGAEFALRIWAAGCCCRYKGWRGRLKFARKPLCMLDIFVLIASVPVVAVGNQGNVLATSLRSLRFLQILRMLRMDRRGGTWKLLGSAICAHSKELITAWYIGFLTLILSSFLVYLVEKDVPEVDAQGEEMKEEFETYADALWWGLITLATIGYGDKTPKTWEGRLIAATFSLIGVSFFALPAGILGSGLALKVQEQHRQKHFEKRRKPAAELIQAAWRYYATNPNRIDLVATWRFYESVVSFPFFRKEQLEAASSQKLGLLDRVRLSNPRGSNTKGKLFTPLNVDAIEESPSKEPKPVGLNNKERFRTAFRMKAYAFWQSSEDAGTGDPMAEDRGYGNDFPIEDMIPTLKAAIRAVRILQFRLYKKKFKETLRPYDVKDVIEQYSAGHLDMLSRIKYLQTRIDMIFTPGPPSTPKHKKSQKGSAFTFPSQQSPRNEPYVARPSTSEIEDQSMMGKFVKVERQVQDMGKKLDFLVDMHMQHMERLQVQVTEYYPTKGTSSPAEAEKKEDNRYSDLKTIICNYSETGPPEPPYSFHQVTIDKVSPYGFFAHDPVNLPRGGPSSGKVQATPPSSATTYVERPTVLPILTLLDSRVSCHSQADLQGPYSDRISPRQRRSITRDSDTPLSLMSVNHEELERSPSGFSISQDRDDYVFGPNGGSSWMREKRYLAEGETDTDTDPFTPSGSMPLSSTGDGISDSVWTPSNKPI

Cannabinoid receptor 1 [7] = target: T2, Cannabinoid receptor 1; experiment: Agonist activity at N-terminal HA-tagged human CB1 receptor expressed in HEK293 cells transfected with YFP-Epac-RLuc assessed as decrease in forskolin-stimulated cAMP level by BRET assay relative to control; assay type: functional, cell-based; in short: as §3
[8] = target: Interleukin-17A (Homo sapiens) (UniProt Q16552); experiment: Inhibition of IL-17 (unknown origin) assessed as disruption of IL-17 protein-protein interaction
Cannabinoid receptor 1 [9] = target: T2, Cannabinoid receptor 1; experiment: Displacement of [3H]CP55,940 from N-terminal HA-tagged human CB1 receptor expressed in HEK293 cell membranes at 10 uM after 1 hr by microbeta scintillation counting method relative to control; in short: as §4
Cannabinoid receptor 2 [10] = target: T1, Cannabinoid receptor 2; experiment: Agonist activity at N-terminal HA-tagged human CB2 receptor expressed in HEK293 cells transfected with YFP-Epac-RLuc assessed as decrease in forskolin-stimulated cAMP level by BRET assay relative to control; assay type: functional, cell-based; in short: as §3
[11] = target: Potassium voltage-gated channel subfamily KQT member 2 (Homo sapiens) (UniProt O43526); experiment: Agonist activity at KCNQ2 (unknown origin)
HEK293 [12] = experiment: Effect on forskolin-stimulated cAMP level in HEK293 cells at 10 uM by BRET assay relative to control; assay type: ADME, cell-based; settings: human, hek293, 10 µM; in short: as §2
[13] = target: T4, Free fatty acid receptor 4 (Homo sapiens) (UniProt Q5NUL3); experiment: Agonist activity at GPR120 (unknown origin); assay type: functional
T4 sequence (whole entry): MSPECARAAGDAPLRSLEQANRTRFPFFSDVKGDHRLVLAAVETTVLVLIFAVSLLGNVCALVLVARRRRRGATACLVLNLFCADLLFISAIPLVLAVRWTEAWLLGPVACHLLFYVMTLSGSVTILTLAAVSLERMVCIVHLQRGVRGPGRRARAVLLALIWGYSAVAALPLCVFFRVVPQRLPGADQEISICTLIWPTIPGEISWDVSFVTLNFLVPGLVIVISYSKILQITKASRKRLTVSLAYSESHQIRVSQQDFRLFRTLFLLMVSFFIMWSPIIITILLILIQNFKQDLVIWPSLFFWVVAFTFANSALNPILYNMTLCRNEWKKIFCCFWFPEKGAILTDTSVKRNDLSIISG

Cannabinoid receptor 2 [14] = target: T1, Cannabinoid receptor 2; experiment: Displacement of [3H]CP55,940 from N-terminal HA-tagged human CB2 receptor expressed in HEK293 cell membranes after 1 hr by microbeta scintillation counting method; settings: read-out: Ki
[15] = target: Proprotein convertase subtilisin/kexin type 9 (Homo sapiens) (UniProt Q8NBP7); experiment: Inhibition of PCSK9 (unknown origin)
[16] = target: T5, Nicotinamide N-methyltransferase (Homo sapiens) (UniProt P40261); experiment: Inhibition of NNMT (unknown origin)
T5 sequence (whole entry): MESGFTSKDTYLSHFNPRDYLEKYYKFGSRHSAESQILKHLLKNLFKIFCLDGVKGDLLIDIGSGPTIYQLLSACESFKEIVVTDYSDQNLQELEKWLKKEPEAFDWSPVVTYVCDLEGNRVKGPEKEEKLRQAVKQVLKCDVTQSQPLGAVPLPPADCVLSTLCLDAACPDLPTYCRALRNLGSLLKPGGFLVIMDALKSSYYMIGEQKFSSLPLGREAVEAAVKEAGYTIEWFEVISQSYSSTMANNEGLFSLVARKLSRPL

Cannabinoid receptor 1 [17] = target: T2, Cannabinoid receptor 1; experiment: Agonist activity at N-terminal HA-tagged human CB1 receptor expressed in HEK293 cells transfected with YFP-Epac-RLuc assessed as decrease in forskolin-stimulated cAMP level by BRET assay; assay type: functional, cell-based; in short: as §3
Cannabinoid receptor 1 [18] = target: T2, Cannabinoid receptor 1; experiment: Displacement of [3H]CP55,940 from N-terminal HA-tagged human CB1 receptor expressed in HEK293 cell membranes after 1 hr by microbeta scintillation counting method; settings: read-out: Ki
Leishmania donovani = experiment: Growth inhibition of Leishmania donovani; assay type: functional, organism-based
Cannabinoid receptor 2 [19] = target: T1, Cannabinoid receptor 2; experiment: Activity at N-terminal HA-tagged human CB2 receptor expressed in HEK293 cells transfected with YFP-Epac-RLuc assessed as effect on forskolin-stimulated cAMP level by BRET assay; assay type: functional, cell-based; in short: as §3
Cannabinoid receptor 2 [20] = target: T1, Cannabinoid receptor 2; experiment: Activity at N-terminal HA-tagged human CB2 receptor expressed in HEK293 cells transfected with YFP-Epac-RLuc assessed as effect on forskolin-stimulated cAMP level by BRET assay relative to control; assay type: functional, cell-based; in short: as §3
Cannabinoid receptor 1 [21] = target: T2, Cannabinoid receptor 1; experiment: Activity at N-terminal HA-tagged human CB1 receptor expressed in HEK293 cells transfected with YFP-Epac-RLuc assessed as effect on forskolin-stimulated cAMP level by BRET assay; assay type: functional, cell-based; in short: as §3
Cannabinoid receptor 1 [22] = target: T2, Cannabinoid receptor 1; experiment: Activity at N-terminal HA-tagged human CB1 receptor expressed in HEK293 cells transfected with YFP-Epac-RLuc assessed as effect on forskolin-stimulated cAMP level by BRET assay relative to control; assay type: functional, cell-based; in short: as §3
Cannabinoid receptor 2 [23] = target: T1, Cannabinoid receptor 2; experiment: Inverse agonist activity at N-terminal HA-tagged human CB2 receptor expressed in HEK293 cells transfected with YFP-Epac-RLuc assessed as increase in forskolin-stimulated cAMP level by BRET assay relative to control; assay type: functional, cell-based; in short: as §3
Cannabinoid receptor 2 [24] = target: T1, Cannabinoid receptor 2; experiment: Inverse agonist activity at N-terminal HA-tagged human CB2 receptor expressed in HEK293 cells transfected with YFP-Epac-RLuc assessed as increase in forskolin-stimulated cAMP level at 10 uM by BRET assay; assay type: functional, cell-based
Cannabinoid receptor 2 [25] = target: T1, Cannabinoid receptor 2; experiment: Inverse agonist activity at N-terminal HA-tagged human CB2 receptor expressed in HEK293 cells transfected with YFP-Epac-RLuc assessed as increase in forskolin-stimulated cAMP level by BRET assay; assay type: functional, cell-based; in short: as §3

T2 sequence (P21554 whole entry): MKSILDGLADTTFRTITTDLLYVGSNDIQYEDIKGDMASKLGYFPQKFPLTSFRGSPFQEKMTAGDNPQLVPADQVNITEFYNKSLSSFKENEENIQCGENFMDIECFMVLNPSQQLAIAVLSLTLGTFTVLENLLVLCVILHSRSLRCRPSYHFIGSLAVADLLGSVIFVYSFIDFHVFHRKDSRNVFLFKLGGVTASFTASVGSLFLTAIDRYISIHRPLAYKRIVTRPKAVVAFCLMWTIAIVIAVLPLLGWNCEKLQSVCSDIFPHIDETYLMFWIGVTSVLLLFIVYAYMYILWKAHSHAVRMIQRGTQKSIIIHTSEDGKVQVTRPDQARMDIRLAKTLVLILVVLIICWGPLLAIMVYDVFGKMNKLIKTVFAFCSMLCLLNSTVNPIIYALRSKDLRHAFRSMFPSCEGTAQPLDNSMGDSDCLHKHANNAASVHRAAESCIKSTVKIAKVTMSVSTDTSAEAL
Proprotein convertase subtilisin/kexin type 9 (Homo sapiens), sequence (Q8NBP7 31-152 limits assumed): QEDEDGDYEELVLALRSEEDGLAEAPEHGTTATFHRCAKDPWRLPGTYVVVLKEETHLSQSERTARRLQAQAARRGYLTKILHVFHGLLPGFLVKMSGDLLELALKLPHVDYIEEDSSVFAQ
Proprotein convertase subtilisin/kexin type 9 (Homo sapiens), sequence (Q8NBP7 153-692 limits assumed): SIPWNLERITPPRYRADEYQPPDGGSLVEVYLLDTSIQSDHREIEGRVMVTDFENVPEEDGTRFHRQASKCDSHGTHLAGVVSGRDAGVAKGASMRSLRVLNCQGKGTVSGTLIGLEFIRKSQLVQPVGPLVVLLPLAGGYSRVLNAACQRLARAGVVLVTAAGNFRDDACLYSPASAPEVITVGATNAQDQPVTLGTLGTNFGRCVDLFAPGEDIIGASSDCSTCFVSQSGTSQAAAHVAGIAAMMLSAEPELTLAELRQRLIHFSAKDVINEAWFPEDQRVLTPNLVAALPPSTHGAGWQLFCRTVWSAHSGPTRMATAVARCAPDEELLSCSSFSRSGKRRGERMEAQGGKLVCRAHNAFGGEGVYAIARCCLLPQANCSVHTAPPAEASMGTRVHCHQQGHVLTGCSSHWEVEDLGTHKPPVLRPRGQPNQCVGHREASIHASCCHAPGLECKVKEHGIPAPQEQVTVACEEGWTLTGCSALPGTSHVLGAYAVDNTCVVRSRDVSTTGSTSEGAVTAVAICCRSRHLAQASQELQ
Interleukin-17A (Homo sapiens), sequence (Q16552 whole entry): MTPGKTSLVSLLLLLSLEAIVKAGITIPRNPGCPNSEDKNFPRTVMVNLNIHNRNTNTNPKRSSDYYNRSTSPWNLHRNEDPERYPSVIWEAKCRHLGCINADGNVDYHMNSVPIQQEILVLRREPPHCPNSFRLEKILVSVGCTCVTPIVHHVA
T1 sequence (P34972 whole entry): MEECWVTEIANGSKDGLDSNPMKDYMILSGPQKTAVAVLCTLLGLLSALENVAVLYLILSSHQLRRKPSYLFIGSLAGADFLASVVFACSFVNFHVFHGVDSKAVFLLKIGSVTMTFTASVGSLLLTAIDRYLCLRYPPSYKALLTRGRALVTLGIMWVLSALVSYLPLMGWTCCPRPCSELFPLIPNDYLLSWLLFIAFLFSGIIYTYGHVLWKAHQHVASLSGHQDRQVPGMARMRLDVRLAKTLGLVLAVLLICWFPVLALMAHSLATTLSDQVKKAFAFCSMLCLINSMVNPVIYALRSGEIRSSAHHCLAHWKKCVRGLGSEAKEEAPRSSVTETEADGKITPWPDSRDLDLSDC
Potassium voltage-gated channel subfamily KQT member 2 (Homo sapiens), sequence (O43526 whole entry): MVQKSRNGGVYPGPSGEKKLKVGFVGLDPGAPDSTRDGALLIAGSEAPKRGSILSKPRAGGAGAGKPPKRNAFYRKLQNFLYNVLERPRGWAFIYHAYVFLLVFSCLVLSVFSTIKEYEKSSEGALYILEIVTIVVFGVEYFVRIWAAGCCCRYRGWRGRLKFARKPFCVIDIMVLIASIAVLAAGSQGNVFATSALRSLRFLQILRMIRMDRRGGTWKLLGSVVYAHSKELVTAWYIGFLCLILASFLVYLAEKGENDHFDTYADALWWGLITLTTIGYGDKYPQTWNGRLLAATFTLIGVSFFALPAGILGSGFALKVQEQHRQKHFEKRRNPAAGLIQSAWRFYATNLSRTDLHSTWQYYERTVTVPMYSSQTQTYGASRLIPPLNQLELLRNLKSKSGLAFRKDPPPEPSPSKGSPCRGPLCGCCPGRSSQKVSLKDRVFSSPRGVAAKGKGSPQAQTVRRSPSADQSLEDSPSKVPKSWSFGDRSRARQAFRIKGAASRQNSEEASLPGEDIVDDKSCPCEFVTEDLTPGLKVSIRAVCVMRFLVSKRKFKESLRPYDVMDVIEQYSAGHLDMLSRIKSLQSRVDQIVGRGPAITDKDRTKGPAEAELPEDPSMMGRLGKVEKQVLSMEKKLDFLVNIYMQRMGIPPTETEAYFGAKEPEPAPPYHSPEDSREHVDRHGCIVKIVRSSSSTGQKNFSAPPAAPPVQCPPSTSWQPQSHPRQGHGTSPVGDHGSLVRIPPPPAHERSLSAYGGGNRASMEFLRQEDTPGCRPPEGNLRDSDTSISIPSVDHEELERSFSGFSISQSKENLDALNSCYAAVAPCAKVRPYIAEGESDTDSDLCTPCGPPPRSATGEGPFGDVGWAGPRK

SMILES	Activity (HEK293 [2]) [%]	Activity (Cannabinoid receptor 1 [4])	inhibition (Cannabinoid receptor 2 [5]) [%]	Activity [6]	Emax (Cannabinoid receptor 1 [7]) [%]	inhibition [8]	inhibition (Cannabinoid receptor 1 [9]) [%]	Activity [11]	Activity (HEK293 [12]) [%]	Activity [13]	Ki (Cannabinoid receptor 2 [14]) [nM]	inhibition [15]	inhibition [16]	EC50 (Cannabinoid receptor 1 [17]) [nM]	Ki (Cannabinoid receptor 1 [18]) [nM]	growth inhibition (GI) (Leishmania donovani)	Activity (Cannabinoid receptor 1 [21])	Emax (Cannabinoid receptor 1 [22])	Emax (Cannabinoid receptor 2 [23]) [%]	Activity (Cannabinoid receptor 2 [24])	other results
COc1ccc(C(=O)c2cn(CC3CCOCC3)c3ccc(O)cc23)cc1	105.5	Active	> 50	inactive	62.2	inactive	> 50	inactive	109.6	inactive	120	inactive	inactive	62.9	1410	inactive	–	–	–	–	Activity (Cannabinoid receptor 2 [1]): Active; EC50 (Cannabinoid receptor 2 [3]): 4.4 nM; Emax (Cannabinoid receptor 2 [10]): 65.7%
CCCOc1ccc2c(c1)c(C(=O)c1ccc(OC)cc1)cn2CC1CCOCC1	95	–	> 50	inactive	–	inactive	> 50	inactive	127.6	inactive	1350	inactive	inactive	–	4530	inactive	inactive	inactive	–	–	Activity (Cannabinoid receptor 2 [19]): inactive; Emax (Cannabinoid receptor 2 [20]): inactive
Cc1ccc(Cn2nc(C(=O)N[C@@H]3C(C)(C)[C@@H]4CC[C@@]3(C)C4)cc2-c2ccc(Cl)c(C)c2)cc1	99.8	–	–	–	–	–	–	–	94.5	–	–	–	–	–	–	–	inactive	inactive	212	–	–
CCCOc1cccc2c(C(=O)c3ccc(OC)cc3)cn(CC3CCOCC3)c12	105.4	–	> 50	–	–	–	> 50	–	133.9	–	5.7	–	–	–	505	–	inactive	inactive	263	Active	IC50 (Cannabinoid receptor 2 [25]): 30.6 nM
COc1ccc(C(=O)c2cn(CC3CCOCC3)c3c(O)cccc23)cc1	104.3	Active	> 50	inactive	64.3	inactive	> 50	inactive	135.3	inactive	53.9	inactive	inactive	632	3580	inactive	–	–	190	Active	IC50 (Cannabinoid receptor 2 [25]): 272 nM
